Legend:
Phosphodiesterase 4 = Phosphodiesterase 4 (Homo sapiens, UniProt P27815+Q08499+Q07343+Q08493); assay: Inhibition of PDE4 in the cytosol of human neutrophils; type: protein assay
Procedure, shortened: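 Cytosol of human polymorphonuclear leukocytes from leukocyte concentrates, with motapizone 1 µM to suppress platelet PDE3. [3H]cAMP hydrolysis (0.5 µM cAMP, Tris-HCl pH 7.4, 5 mM MgCl2), 5 min preincubation plus 15 min at 37 °C. Snake venom nucleotidase step, ion-exchange separation, scintillation counting.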

Phosphodiesterase 3 = Phosphodiesterase 3 (Homo sapiens, UniProt Q14432+Q13370); assay: Inhibition of PDE3 in homogenates of human blood platelets
Procedure, shortened: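 PDE3 from human blood platelet homogenates. Radiometric assay: 50 mM Tris-HCl pH 7.4, 5 mM MgCl2, 0.5 µM cAMP plus [3H]cAMP; 5 min preincubation then 15 min at 37 °C; HCl stop, Crotalus atrox 5'-nucleotidase, QAE Sephadex separation, blank-corrected counts. Inhibitors at 0.5% DMSO final; IC50 by nonlinear regression; two independent determinations in triplicate.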

SMILES	Log IC50 (Phosphodiesterase 4)	Log IC50 (Phosphodiesterase 3)
COc1ccc(C2=NN(Cc3ccccc3)C(=O)[C@@H]3CC=CC[C@H]23)cc1OC	-8.4	
COc1ccc(-c2nnc(O)c3c2CCCC3)cc1OC	-5.2	
COc1cc(-c2ccc(=O)[nH]n2)ccc1OC(F)F [ZARDAVERINE]		-6.2
COc1ccc(C2=NN(c3ccccc3)C(=O)C(C)C2)cc1OC (stereo not given)	-6.9	< -5
COc1ccc(C2=NNC(=O)CC2)cc1OC	-5.9	-5.6
COc1ccc(C2=NN(c3ccccc3)C(=O)C(C)C2C)cc1OC (stereo not given)	-7.3	< -5
COc1ccc(C2=NN(c3ccccc3)C(=O)[C@@H]3CCCC[C@H]23)cc1OC	-7.6	
COc1ccc(C2=NNC(=O)[C@@H]3CC=CC[C@H]23)cc1OC (relative stereo)	-7	
COc1ccc(C2=NN(c3ccccc3)C(=O)CC2)cc1OC	-6.4	< -5
COc1ccc(C2=NNC(=O)CC2C)cc1OC (stereo not given)	-6.5	-6.6
COc1ccc(C2=NN(c3ccccc3)C(=O)[C@@H]3CC=CC[C@@H]23)cc1OC	-6.1	
COc1ccc(-c2nnc(O)c3ccccc23)cc1OC	-5.8	
COc1ccc(C2=NN(c3ccccc3)C(=O)[C@@H]3CCCC[C@@H]23)cc1OC	-5.1	
COc1ccc(-c2nn(Cc3ccccc3)c(=O)c3ccccc23)cc1OC	-6.5	
COc1ccc(-c2nn(-c3ccccc3)c(=O)c3c2CCCC3)cc1OC	-5.3	
COc1ccc(-c2nn(Cc3ccccc3)c(=O)c3c2CCCC3)cc1OC	-5.8	
COc1ccc(-c2nn(-c3ccccc3)c(=O)c3ccccc23)cc1OC	-5.8	
O=c1c2cccnc2c(-c2cccc([N+](=O)[O-])c2)nn1Cc1ccncc1 [PYRIDOPYRIDAZINONE]	-8.3	
COc1ccc(C2=NNC(=O)C(C)C2C)cc1OC (stereo in doubt; 3e)	-6.2	-5.4
COc1ccc(C2=NNC(=O)C(C)C2C)cc1OC (stereo in doubt; 3d)	-6.7	< -5
COc1ccc(C2=NNC(=O)[C@@H]3CCCC[C@H]23)cc1OC (relative stereo)	-6.4	
COc1ccc(C2=NN(c3ccccc3)C(=O)[C@@H]3CC=CC[C@H]23)cc1OC	-7.9	
COc1ccc(C2=NN(Cc3ccccc3)C(=O)CC2)cc1OC	-7.1	-5.3
COc1ccc(C2=NN(Cc3ccccc3)C(=O)[C@@H]3CCCC[C@H]23)cc1OC	-8.1	
COc1ccc(C2=NNC(=O)[C@@H]3CCCC[C@@H]23)cc1OC	-5.3	
COc1ccc(C2=NN(c3ccccc3)C(=O)CC2C)cc1OC (stereo not given)	-6.8	< -5
